# Bioassay records deposited in PubChem by Broad Institute.
# IDH1 mut inh = IDH1 R132H (human) inhibition; O75874; IDH1 R132H reductase, diaphorase/resazurin fluorescence, 60 min; inhibition, % at 10 µM; hit rate 0.18% among 70,000; AID 624101; in the data active means inhibition above about 34%; inconclusive means no clear call, values can overlap the other calls; inactive means below about 11%;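 further: 0% = DMSO and 100% = no enzyme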
# T cruzi growth-1 = inhibitors of T. cruzi proliferation; AID 624255; inhibition, % at 8.34 µM; T. cruzi beta-gal in NIH3T3, GalScreen luminescence, 90 h; hit rate 5.9% among 77,000;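 active means mean inhibition above about 93%, with at least 55% of replicates each passing it, limit read from the data, passing the limit was not always enough; inconclusive means only one of those two conditions holds; inactive means neither condition holds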
# KDM4C inh = inhibitors of human demethylase GASC-1 KDM4C. GST-KDM4C 2-372, H3K9me3 peptide, LANCE TR-FRET. inhibition, % at 12.5 µM. hit rate 0.15% among 96,000;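 active means mean replicate inhibition above about 25%, with at least 55% of replicates also reaching it, limit read from the data, passing the limit was not always enough; inconclusive means only one of those two conditions met; inactive means neither condition met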
# Target sequence (Q9H3R0 2-372 limits assumed): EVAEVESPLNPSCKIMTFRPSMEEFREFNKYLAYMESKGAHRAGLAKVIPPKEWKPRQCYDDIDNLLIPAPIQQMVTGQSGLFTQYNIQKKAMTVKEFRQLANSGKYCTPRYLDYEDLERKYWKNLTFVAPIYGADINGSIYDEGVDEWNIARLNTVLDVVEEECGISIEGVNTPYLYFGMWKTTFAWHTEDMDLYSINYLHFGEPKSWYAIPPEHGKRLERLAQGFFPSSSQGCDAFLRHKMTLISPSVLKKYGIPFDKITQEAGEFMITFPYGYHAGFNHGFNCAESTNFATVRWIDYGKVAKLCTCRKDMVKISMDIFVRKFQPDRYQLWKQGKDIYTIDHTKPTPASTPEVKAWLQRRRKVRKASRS
#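 reagent = H3K9me3 peptide substrate, Fe(II), 2-oxoglutarate | system = GST-tagged GASC-1 (JMJD2C) catalytic fragment, aa 2-372 | amount = enzyme final amount 10 nM | read-out = Fall in 671/618 emission ratio as inhibition | medium = HEPES buffer, pH 7.5, plus ascorbate | schedule = 30 min reaction, 60 min detection, RT | measured by = LANCE TR-FRET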
# Pf Dd2 inh = blocks growth of Plasmodium falciparum Dd2 parasites | P. falciparum Dd2 growth, SYBR Green, 72 h; active compounds read low | activity change, % at 10 µM | hit rate 2.3% among 94,000 | AID 1159554; in the data active means activity change below about -80%; inconclusive means no clear call, values can overlap the other calls
# T cruzi growth-2 = Trypanosoma cruzi proliferation inhibition; shares compounds with T cruzi growth-1; T. cruzi beta-gal in NIH3T3, GalScreen luminescence, 90 h; inhibition, % at 8.35 µM; hit rate 72% among 5,600; AID 651739;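 active means mean replicate inhibition above about 95% and at least 55% of replicates individually reaching it, limit read from the data; inconclusive means only one of the two criteria is met; inactive means neither criterion is met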
# T cruzi growth-3 = blocks T. cruzi growth in NIH3T3 host cells; shares compounds with T cruzi growth-1; T. cruzi beta-gal in NIH3T3, GalScreen luminescence, 90 h; inhibition, % at 2.09 µM; hit rate 21% among 5,600; AID 651740;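 active means mean inhibition above about 95%, with at least 55% of replicates also reaching it, limit read from the data; inconclusive means meets just one of the two conditions; inactive means meets neither condition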;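 further: plate controls were neutral control median for no effect and positive control median for full effect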
# 3T3 cytotox = cytotoxicity in mouse NIH/3T3 fibroblasts. shares compounds with T cruzi growth-1. NIH/3T3 viability, CellTiter-Glo ATP luminescence, 90 h. cytotoxicity (signal decrease), % at 8.35 µM. hit rate 14% among 5,600. AID 651742;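 active means mean signal decrease across replicates above about 35% based on untreated-well scatter, with enough replicates individually passing, limit read from the data; inconclusive means no rule stated though some were filed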;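 further: 0% = median of neutral control wells and 100% = median of positive control wells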
# NIH3T3 tox 2 = kills mouse NIH/3T3 fibroblasts; shares compounds with T cruzi growth-1; NIH/3T3 viability, CellTiter-Glo ATP luminescence, 90 h; inhibition, % at 24.9 µM; hit rate 56% among 5,600;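 active means mean loss of cell viability signal at or above a set limit, and enough replicates individually reaching it; inconclusive means meets only the mean limit or only the replicate share; inactive means meets neither condition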;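 further: 0% = median of neutral control wells and 100% = median of positive control wells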
# Numbers without * were called inactive; u = inconclusive; x = no result given. Only some compounds are listed: those with a hit (about 5.9% of all), similar ones and a draw of the others.
SMILES,IDH1 mut inh,T cruzi growth-1,KDM4C inh,Pf Dd2 inh,T cruzi growth-2,T cruzi growth-3,3T3 cytotox,NIH3T3 tox 2
COCC#Cc1ccc([C@@H]2[C@@H](CO)N3CCCCN(C(=O)COC)C[C@H]23)cc1,x,102*,0,56,38,-5,16,-2
COc1ccccc1C#Cc1ccc([C@H]2[C@@H](CO)N3CCCCN(C(=O)C4CC4)C[C@@H]23)cc1,x,110*,x,-59,104*,65,57*,47*
C[C@H]1CN([C@@H](C)CO)S(=O)(=O)c2ccc(C#Cc3ccc(F)cc3)cc2O[C@@H]1CN(C)S(C)(=O)=O,-2,122*,-2,-10,102*,65,u,87*
COc1ccc(S(=O)(=O)N(C)C[C@H]2Oc3cc(C#CC4CCCC4)ccc3S(=O)(=O)N([C@H](C)CO)C[C@@H]2C)cc1,0,68,2,-56,x,x,x,x
C[C@H](CO)N1C[C@H](C)[C@@H](CN(C)CC2CCCCC2)OCCCC[C@H](C)Oc2ccc(NC(=O)Nc3ccc(C(F)(F)F)cc3)cc2C1=O,x,84,-2,-41,x,x,x,x
O=C(CNS(=O)(=O)c1ccccc1)Nc1ccc(Br)cc1F,0,x,x,x,x,x,x,x
C[C@H]1CN([C@@H](C)CO)C(=O)Cc2cc(NS(=O)(=O)c3ccc(F)cc3)ccc2O[C@H]1CN(C)CC1CCCCC1,0,67,-2,-30,x,x,x,x
C[C@@H]1CN([C@H](C)CO)C(=O)c2cc(C#Cc3ccccc3)cnc2O[C@H]1CN(C)S(=O)(=O)c1ccccc1F,x,u,x,-55,105*,70,24,46*
C[C@H]1CN([C@@H](C)CO)S(=O)(=O)c2ccc(C#Cc3ccccc3)cc2O[C@H]1CN(C)CC1CC1,0,117*,-3,-83*,103*,52,34,105*
O=C(Nc1ccc(Cl)cc1)N1C[C@H]2[C@@H](c3ccccc31)[C@@H](CO)N2CC1CCCC1,x,108*,-1,-14,99*,78,2,50*
Cc1ccc(S(=O)(=O)Nc2ccc3c(c2)C(=O)N([C@H](C)CO)C[C@H](C)[C@@H](CN(C)CC2CC2)OCCCC[C@H](C)O3)cc1,x,57,2,-6,x,x,x,x
CCCC(=O)N1CC2(CN(C(C)=O)C2)c2c(n(C)c3cc(OC)ccc23)[C@@H]1CO,x,x,x,-12,x,x,x,x
C[C@@H]1CCCCO[C@@H](CN(C)S(=O)(=O)c2ccc(F)cc2)[C@H](C)CN([C@H](C)CO)C(=O)c2cc(NS(=O)(=O)c3ccc(Cl)cc3)ccc2O1,x,95,0,-55,x,x,x,x
CC(C)CC#Cc1ccc2c(c1)O[C@H](CN(C)Cc1ccccc1)[C@@H](C)CN([C@@H](C)CO)S2(=O)=O,0,123*,-2,-48,100*,114*,-5,104*
COc1ccc(NC(=O)Nc2ccc3c(c2)C(=O)N([C@@H](C)CO)C[C@@H](C)[C@H](CN(C)Cc2ccccc2)OCCCC[C@@H](C)O3)cc1,-11,98*,-1,-42,111*,30,-9,16
C[C@@H]1CN([C@@H](C)CO)C(=O)c2cc(NC(=O)Cc3ccccc3)ccc2O[C@H]1CN(C)CC1CCCCC1,x,u,1,-7,65,6,-16,2
C[C@@H]1CN([C@@H](C)CO)C(=O)c2cc(NS(=O)(=O)c3ccc(F)cc3)ccc2O[C@H]1CN(C)Cc1ccc(-c2ccccc2)cc1,1,u,-1,-4,106*,83,8,103*
COc1ccc(S(=O)(=O)N(C)C[C@@H]2Oc3cc(-c4cccc(F)c4)ccc3S(=O)(=O)N([C@@H](C)CO)C[C@H]2C)cc1,3,x,3,u,x,x,x,x
C[C@@H]1CN([C@@H](C)CO)C(=O)c2cccc(NC(=O)c3ccc(-c4nccs4)cc3)c2O[C@H]1CN(C)C(=O)Nc1ccc(C(F)(F)F)cc1,x,120*,-2,-44,87,82,24,70*
